Assay results from paper PMC9302689 (British Journal of Clinical Pharmacology, 2022).

Test system: healthy male subjects
Experiment: Pharmaco-EEG
Format: in vivo, human
Settings: 12-hour post-dose period
Outline: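 Continuous EEG was recorded from 21 electrodes placed by the 10–20 system, with mastoid electrodes replacing the earlobe ones. Recordings followed IPEG guidelines, twice pre-dose and at 0.5–10 h post-dose. Power spectra for Fz-Cz and Pz-O derivations were split into bands to give total band power (μV). Values were ln-transformed, analysed by MMRM over 12 h against pooled placebo, and back-transformed.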

SMILES: CN1CCC23CCCCC2C1Cc1ccc(C(N)=O)cc13 (stereo not drawn) [ALKS 7119, (9α, 13α)‐17‐methylmorphinan‐3‐carboxamide]
- Alpha-power Fz-Cz, LSM CFB (3 mg single oral dose): 0.01 Hz
- Alpha-power Fz-Cz, estimate of difference compared to placebo (3 mg single oral dose): 0 [−0.97, 0.97] P = 1.00 Hz
- Alpha-power Pz-Oz, LSM CFB (3 mg single oral dose): −0.06 Hz
- Alpha-power Pz-Oz, estimate of difference compared to placebo (3 mg single oral dose): −0.16 [−0.41, 0.10] P = .23 Hz
- Beta-power Fz-Cz, LSM CFB (3 mg single oral dose): 0.03 Hz
- Beta-power Fz-Cz, estimate of difference compared to placebo (3 mg single oral dose): −0.09 [−0.31, 0.14] P = .45 Hz
- Beta-power Pz-Oz, LSM CFB (3 mg single oral dose): −0.03 Hz
- Beta-power Pz-Oz, estimate of difference compared to placebo (3 mg single oral dose): −0.16 [−0.36, 0.04] P = .11 Hz
- Delta-power Fz-Cz, LSM CFB (3 mg single oral dose): 0 Hz
- Delta-power Fz-Cz, estimate of difference compared to placebo (3 mg single oral dose): −0.11 [−0.32, 0.10] P = .32 Hz
- Delta-power Pz-Oz, LSM CFB (3 mg single oral dose): −0.12 Hz
- Delta-power Pz-Oz, estimate of difference compared to placebo (3 mg single oral dose): −0.18 [−0.41, 0.05] P = .12 Hz
- Gamma-power Fz-Cz, LSM CFB (3 mg single oral dose): 0.05 Hz
- Gamma-power Fz-Cz, estimate of difference compared to placebo (3 mg single oral dose): −0.04 [−0.25, 0.16] P = .66 Hz
- Gamma-power Pz-Oz, LSM CFB (3 mg single oral dose): 0.09 Hz
- Gamma-power Pz-Oz, estimate of difference compared to placebo (3 mg single oral dose): −0.12 [−0.37, 0.13] P = .35 Hz
- Theta-power Fz-Cz, LSM CFB (3 mg single oral dose): −0.06 Hz
- Theta-power Fz-Cz, estimate of difference compared to placebo (3 mg single oral dose): −0.14 [−0.36, 0.09] P = .23 Hz
- Theta-power Pz-Oz, LSM CFB (3 mg single oral dose): −0.1 Hz
- Theta-power Pz-Oz, estimate of difference compared to placebo (3 mg single oral dose): −0.17 [−0.40, 0.06] P = .15 Hz
- Alpha-power Fz-Cz, LSM CFB (10 mg single oral dose): 0.09 Hz
- Alpha-power Fz-Cz, estimate of difference compared to placebo (10 mg single oral dose): 0.15 [−0.94, 1.24] P = .79 Hz
- Alpha-power Pz-Oz, LSM CFB (10 mg single oral dose): 0.11 Hz
- Alpha-power Pz-Oz, estimate of difference compared to placebo (10 mg single oral dose): 0.01 [−0.25, 0.27] P = .94 Hz
- Beta-power Fz-Cz, LSM CFB (10 mg single oral dose): 0.08 Hz
- Beta-power Fz-Cz, estimate of difference compared to placebo (10 mg single oral dose): −0.03 [−0.26, 0.19] P = .78 Hz
- Beta-power Pz-Oz, LSM CFB (10 mg single oral dose): 0.14 Hz
- Beta-power Pz-Oz, estimate of difference compared to placebo (10 mg single oral dose): 0.01 [−0.19, 0.21] P = .91 Hz
- Delta-power Fz-Cz, LSM CFB (10 mg single oral dose): 0.05 Hz
- Delta-power Fz-Cz, estimate of difference compared to placebo (10 mg single oral dose): −0.05 [−0.26, 0.16] P = .65 Hz
- Delta-power Pz-Oz, LSM CFB (10 mg single oral dose): 0.07 Hz
- Delta-power Pz-Oz, estimate of difference compared to placebo (10 mg single oral dose): 0.01 [−0.23, 0.24] P = .96 Hz
- Gamma-power Fz-Cz, LSM CFB (10 mg single oral dose): 0.09 Hz
- Gamma-power Fz-Cz, estimate of difference compared to placebo (10 mg single oral dose): −0.01 [−0.21, 0.21] P = .95 Hz
- Gamma-power Pz-Oz, LSM CFB (10 mg single oral dose): 0.13 Hz
- Gamma-power Pz-Oz, estimate of difference compared to placebo (10 mg single oral dose): −0.08 [−0.33, 0.17] P = .54 Hz
- Theta-power Fz-Cz, LSM CFB (10 mg single oral dose): 0.02 Hz
- Theta-power Fz-Cz, estimate of difference compared to placebo (10 mg single oral dose): −0.05 [−0.28, 0.18] P = .65 Hz
- Theta-power Pz-Oz, LSM CFB (10 mg single oral dose): 0.04 Hz
- Theta-power Pz-Oz, estimate of difference compared to placebo (10 mg single oral dose): −0.03 [−0.26, 0.20] P = .79 Hz
- Alpha-power Fz-Cz, LSM CFB (25 mg single oral dose): −0.01 Hz
- Alpha-power Pz-Oz, LSM CFB (25 mg single oral dose): −0.01 Hz
- Alpha-power Pz-Oz, estimate of difference compared to placebo (25 mg single oral dose): −0.11 [−0.36, 0.15] P = .41 Hz
- Beta-power Fz-Cz, LSM CFB (25 mg single oral dose): 0.05 Hz
- Beta-power Fz-Cz, estimate of difference compared to placebo (25 mg single oral dose): −0.06 [−0.28, 0.16] P = .58 Hz
- Beta-power Pz-Oz, LSM CFB (25 mg single oral dose): 0.08 Hz
- Beta-power Pz-Oz, estimate of difference compared to placebo (25 mg single oral dose): −0.04 [−0.24, 0.15] P = .66 Hz
- Delta-power Fz-Cz, LSM CFB (25 mg single oral dose): −0.04 Hz
- Delta-power Fz-Cz, estimate of difference compared to placebo (25 mg single oral dose): −0.14 [−0.35, 0.07] P = .19 Hz
- Delta-power Pz-Oz, LSM CFB (25 mg single oral dose): 0 Hz
- Delta-power Pz-Oz, estimate of difference compared to placebo (25 mg single oral dose): −0.06 [−0.31, 0.17] P = .61 Hz
- Gamma-power Fz-Cz, LSM CFB (25 mg single oral dose): 0.06 Hz
- Gamma-power Fz-Cz, estimate of difference compared to placebo (25 mg single oral dose): −0.04 [−0.04, 0.16] P = .69 Hz
- Gamma-power Pz-Oz, LSM CFB (25 mg single oral dose): 0.16 Hz
- Gamma-power Pz-Oz, estimate of difference compared to placebo (25 mg single oral dose): −0.05 [−0.30, 0.20] P = .70 Hz
- Theta-power Fz-Cz, LSM CFB (25 mg single oral dose): −0.06 Hz
- Theta-power Fz-Cz, estimate of difference compared to placebo (25 mg single oral dose): −0.13 [−0.36, 0.09] P = .24 Hz
- Theta-power Pz-Oz, LSM CFB (25 mg single oral dose): −0.04 Hz
- Theta-power Pz-Oz, estimate of difference compared to placebo (25 mg single oral dose): −0.11 [−0.35, 0.12] P = .33 Hz
- Alpha-power Fz-Cz, LSM CFB (50 mg single oral dose): 0.08 Hz
- Alpha-power Fz-Cz, estimate of difference compared to placebo (50 mg single oral dose): 0.13 [−0.81, 1.07] P = .79 Hz
- Alpha-power Pz-Oz, LSM CFB (50 mg single oral dose): 0.03 Hz
- Alpha-power Pz-Oz, estimate of difference compared to placebo (50 mg single oral dose): −0.06 [−0.32, 0.19] P = .62 Hz
- Beta-power Fz-Cz, LSM CFB (50 mg single oral dose): 0.04 Hz
- Beta-power Fz-Cz, estimate of difference compared to placebo (50 mg single oral dose): −0.07 [−0.31, 0.15] P = .51 Hz
- Beta-power Pz-Oz, LSM CFB (50 mg single oral dose): 0.13 Hz
- Beta-power Pz-Oz, estimate of difference compared to placebo (50 mg single oral dose): 0 [−0.20, 0,20] P = 1.00 Hz
- Delta-power Fz-Cz, LSM CFB (50 mg single oral dose): 0 Hz
- Delta-power Fz-Cz, estimate of difference compared to placebo (50 mg single oral dose): −0.10 [−0.31, 0.11] P = .34 Hz
- Delta-power Pz-Oz, LSM CFB (50 mg single oral dose): 0.08 Hz
- Delta-power Pz-Oz, estimate of difference compared to placebo (50 mg single oral dose): 0.02 [−0.21, 0.25] P = .87 Hz
- Gamma-power Fz-Cz, LSM CFB (50 mg single oral dose): 0.01 Hz
- Gamma-power Fz-Cz, estimate of difference compared to placebo (50 mg single oral dose): −0.09 [−0.31, 0.11] P = .39 Hz
- Gamma-power Pz-Oz, LSM CFB (50 mg single oral dose): 0.08 Hz
- Gamma-power Pz-Oz, estimate of difference compared to placebo (50 mg single oral dose): −0.12 [−0.38, 0.13] P = .33 Hz
- Theta-power Fz-Cz, LSM CFB (50 mg single oral dose): 0.02 Hz
- Theta-power Fz-Cz, estimate of difference compared to placebo (50 mg single oral dose): −0.05 [−0.28, 0.17] P = .64 Hz
- Theta-power Pz-Oz, LSM CFB (50 mg single oral dose): 0.08 Hz
- Theta-power Pz-Oz, estimate of difference compared to placebo (50 mg single oral dose): 0.01 [−0.23, 0.24] P = .95 Hz
- Alpha-power Fz-Cz, LSM CFB (75 mg single oral dose): 0.16 Hz
- Alpha-power Fz-Cz, estimate of difference compared to placebo (75 mg single oral dose): 0.32 [−0.64, 1.29] P = .51 Hz
- Alpha-power Pz-Oz, LSM CFB (75 mg single oral dose): 0.14 Hz
- Alpha-power Pz-Oz, estimate of difference compared to placebo (75 mg single oral dose): 0.04 [−0.22, 0.30] P = .75 Hz
- Beta-power Fz-Cz, LSM CFB (75 mg single oral dose): 0.21 Hz
- Beta-power Fz-Cz, estimate of difference compared to placebo (75 mg single oral dose): 0.09 [−0.13, 0.32] P = .40 Hz
- Beta-power Pz-Oz, LSM CFB (75 mg single oral dose): 0.17 Hz
- Beta-power Pz-Oz, estimate of difference compared to placebo (75 mg single oral dose): 0.04 [−0.16, 0.24] P = .69 Hz
- Delta-power Fz-Cz, LSM CFB (75 mg single oral dose): 0.17 Hz
- Delta-power Fz-Cz, estimate of difference compared to placebo (75 mg single oral dose): 0.06 [−0.15, 0.27] P = .55 Hz
- Delta-power Pz-Oz, LSM CFB (75 mg single oral dose): 0.1 Hz
- Delta-power Pz-Oz, estimate of difference compared to placebo (75 mg single oral dose): 0.04 [−0.21, 0.27] P = .76 Hz
- Gamma-power Fz-Cz, LSM CFB (75 mg single oral dose): 0.27 Hz
- Gamma-power Fz-Cz, estimate of difference compared to placebo (75 mg single oral dose): 0.17 [−0.03, 0.37] P = .10 Hz
- Gamma-power Pz-Oz, LSM CFB (75 mg single oral dose): 0.27 Hz
- Gamma-power Pz-Oz, estimate of difference compared to placebo (75 mg single oral dose): 0.06 [−0.19, 0.32] P = .64 Hz
- Theta-power Fz-Cz, LSM CFB (75 mg single oral dose): 0.18 Hz
- Theta-power Fz-Cz, estimate of difference compared to placebo (75 mg single oral dose): 0.11 [−0.12, 0.33] P = .34 Hz
